Laboratory results taken from ChEMBL document CHEMBL3872222, “Synthesis of novel curcuminoids accommodating a central β-enaminone motif and their impact on cell growth and oxidative stress” (Eur J Med Chem, 2016).
Converted amounts (≈) assume the structure as drawn.

Legend:
[1] = Antioxidant activity assessed as trolox equivalent of ferric ion reducing activity using Fe3+-TPTZ by measuring Fe2+-TPTZ formation after 4 mins by UV-vis spectrophotometry based FRAP assay; assay type: functional
Outline: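 FRAP reagent: 300 mM acetate buffer, 10 mM TPTZ in ethanol and 20 mM FeCl3 (in dilute HCl) combined 10:1:1, TPTZ and iron freshly made. Sample mixed 1:9 with reagent; absorbance 593 nm after 4 min. Expressed as trolox equivalents per μM from slope of linear plot versus analog concentration.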

[2] = tested on: EA.hy 926; experiment: Effect on oxidative stress in human EAhy926 cells assessed as intracellular ROS level at 1 uM after overnight incubation by DCFH-DA staining based fluorescence assay relative to control; assay type: functional
Outline: (§1)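 Cells grown in DMEM+glutamax, 1% NEAA, 1% P/S, 10% FBS; seeded 20000/well, treated at confluency overnight in serum-free medium, DMSO under 0.1% final. Loaded with 20 μM DCFH-DA 30 min at 37 °C, 10% CO2; washed, phenol red-free medium 1 h, then serum-free medium; fluorescence ex 485/em 535 nm. Percent of untreated; two-tailed unequal-variance t-test, n≥6.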

[3] = Solubility of the compound in serum-free DMEM assessed as compound concentration required for crystal formation measured after 1 day by microscopic analysis; assay type: physicochemical; settings: 24 h
Outline: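 Compound at 0, 0.5, 1, 5, 10, 25 and 50 μM in serum-free DMEM incubated 1 day at 37 °C, 10% CO2, then examined for crystal formation.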

[4] = Antioxidant activity assessed as inhibition of DPPH radical activity at 1 uM measured after 30 mins under dark conditions by spectrophotometric analysis relative to control; assay type: functional
[5] = tested on: HT-29; experiment: Effect on oxidative stress in human HT-29 cells assessed as intracellular ROS level at 1 uM after overnight incubation by DCFH-DA staining based fluorescence assay relative to control; assay type: functional; outline: as §1
[6] = tested on: CHO; experiment: Effect on oxidative stress in CHO cells assessed as intracellular ROS level at 10 uM after overnight incubation by DCFH-DA staining based fluorescence assay relative to control; assay type: functional, Cricetulus griseus; outline: as §1
[7] = Growth inhibition of undifferentiated human Caco2 cells measured after 72 hrs by SRB assay; assay type: functional, cell-based; settings: Caco-2, 72 h
Outline: (§2)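 20000 cells/well treated after 1 day at 1, 5, 10, 25 μM, serum-free, for 3 days. Fixed with 50% TCA 1 h at 4 °C, stained 30 min with 0.4% sulforhodamine B in 1% acetic acid, rinsed with 1% acetic acid, dye dissolved in 10 mM Tris, absorbance 490 nm; triplicate; IC50 derived.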

[8] = Growth inhibition of human HT-29 cells assessed as mitochondrial activity measured after 72 hrs by MTT assay; assay type: functional, cell-based; settings: HT-29, 72 h
Outline: (§3)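 Seeded 20000 cells/well in DMEM+glutamax, NEAA, P/S, FBS; after 1 day treated 1, 5, 10, 25 μM in serum-free medium (DMSO under 0.1%) for 3 days. MTT (5 mg/ml in PBS) 2 h at 37 °C, 10% CO2 in dark; formazan dissolved in DMSO, absorbance 570 nm; triplicate; IC50 derived.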

[9] = tested on: EA.hy 926; experiment: Effect on oxidative stress in human EAhy926 cells assessed as intracellular ROS level at 10 uM after overnight incubation by DCFH-DA staining based fluorescence assay relative to control; assay type: functional; outline: as §1
[10] = tested on: CHO; experiment: Effect on oxidative stress in CHO cells assessed as intracellular ROS level at 1 uM after overnight incubation by DCFH-DA staining based fluorescence assay relative to control; assay type: functional, Cricetulus griseus; outline: as §1
[11] = Growth inhibition of human HT-29 cells measured after 72 hrs by SRB assay; assay type: functional, cell-based; settings: HT-29, 72 h; outline: as §2
[12] = Growth inhibition of undifferentiated human Caco2 cells assessed as mitochondrial activity measured after 72 hrs by MTT assay; assay type: functional, cell-based; settings: Caco-2, 72 h; outline: as §3
[13] = Growth inhibition of CHOK1 cells assessed as mitochondrial activity measured after 72 hrs by MTT assay; assay type: functional, cell-based; settings: Cricetulus griseus, CHO-K1, 72 h; outline: as §3
[14] = Growth inhibition of human EAhy926 cells measured after 72 hrs by SRB assay; assay type: cell-based; settings: EA.hy 926, 72 h; outline: as §2
[15] = tested on: Caco-2; experiment: Effect on oxidative stress in undifferentiated human Caco2 cells assessed as intracellular ROS level at 1 uM after overnight incubation by DCFH-DA staining based fluorescence assay relative to control; assay type: functional; outline: as §1
[16] = tested on: Caco-2; experiment: Effect on oxidative stress in undifferentiated human Caco2 cells assessed as intracellular ROS level at 10 uM after overnight incubation by DCFH-DA staining based fluorescence assay relative to control; assay type: functional; outline: as §1
[17] = Growth inhibition of CHOK1 cells measured after 72 hrs by SRB assay; assay type: functional, cell-based; settings: Cricetulus griseus, CHO-K1, 72 h; outline: as §2
[18] = Growth inhibition of human EAhy926 cells assessed as mitochondrial activity measured after 72 hrs by MTT assay; assay type: cell-based; settings: EA.hy 926, 72 h; outline: as §3
[19] = Growth inhibition of differentiated human Caco2 cells assessed as mitochondrial activity measured after 72 hrs by MTT assay; assay type: cell-based; settings: Caco-2, 72 h; outline: as §3
[20] = Growth inhibition of differentiated human Caco2 cells measured after 72 hrs by SRB assay; assay type: cell-based; settings: Caco-2, 72 h; outline: as §2
[21] = tested on: HT-29; experiment: Effect on oxidative stress in human HT-29 cells assessed as intracellular ROS level at 10 uM after overnight incubation by DCFH-DA staining based fluorescence assay relative to control; assay type: functional; outline: as §1

Compound | Activity [1] | Activity [2] | solubility [3] | inhibition [4] | Activity [5] | Activity [6] | IC50 [7] | IC50 [8] | Activity [9] | Activity [10] | IC50 [11] | IC50 [12] | IC50 [13] | IC50 [14] | Activity [15] | Activity [16] | IC50 [17] | IC50 [18] | IC50 [19] | IC50 [20] | other results
CCCCNC(=C\C(=O)/C=C/c1ccc(O)c(OC)c1)/C=C/c1ccc(O)c(OC)c1 | 1.29 µMequiv/µM | 110% | 5 µM (≈ 2.12 µg/mL) | 0.08% | 99% | 110% | 23.8 µM | 19.7 µM | 439% | 129% | 21.2 µM | > 25 µM | 7 µM | > 25 µM | 91% | 83% | 20.4 µM | > 25 µM | > 25 µM | > 25 µM | Activity [21]: 98%
CCCNC(=C\C(=O)/C=C/c1ccc(O)c(OC)c1)/C=C/c1ccc(O)c(OC)c1 | 0.87 µMequiv/µM | 78% | 50 µM (≈ 20.5 µg/mL) | 0.1% | 88% | 118% | 22 µM | 22.7 µM | 141% | 116% | > 25 µM | > 25 µM | > 25 µM | > 25 µM | 97% | 88% | > 25 µM | > 25 µM | > 25 µM | > 25 µM | Activity [21]: 92%
CCC(C)NC(=C\C(=O)/C=C/c1ccc(OC(C)=O)c(OC)c1)/C=C/c1ccc(OC(C)=O)c(OC)c1 (configuration not stated) | 0 µMequiv/µM | 68% | 5 µM (≈ 2.54 µg/mL) | 0% | 92% | 92% | 24 µM | > 25 µM | 105% | 88% | > 25 µM | > 25 µM | > 25 µM | > 25 µM | 95% | 86% | > 25 µM | > 25 µM | > 25 µM | > 25 µM | Activity [21]: 89%
COc1cc(/C=C/C(=O)/C=C(/C=C/c2ccc(O)c(OC)c2)NC2CCCCC2)ccc1O | 0.83 µMequiv/µM | 91% | 25 µM (≈ 11.2 µg/mL) | 0.13% | 80% | 122% | 5.1 µM | > 25 µM | 191% | 137% | > 25 µM | > 25 µM | 24.7 µM | > 25 µM | 88% | 63% | > 25 µM | > 25 µM | > 25 µM | > 25 µM | Activity [21]: 74%
CC(=O)Oc1ccc(/C=C/C(=O)/C=C(/C=C/c2ccc(OC(C)=O)cc2)NCC(C)C)cc1 | 0.01 µMequiv/µM | 60% | 25 µM (≈ 11.2 µg/mL) | 0% | 92% | 142% | > 25 µM | 13.7 µM | 53% | 152% | 22.6 µM | > 25 µM | > 25 µM | > 25 µM | 102% | 85% | > 25 µM | > 25 µM | > 25 µM | > 25 µM | Activity [21]: 99%
C=CCNC(=C\C(=O)/C=C/c1ccc(O)c(OC)c1)/C=C/c1ccc(O)c(OC)c1 | 1.14 µMequiv/µM | 124% | 25 µM (≈ 10.2 µg/mL) | 0.1% | 99% | 104% | > 25 µM | > 25 µM | 267% | 115% | 24.6 µM | > 25 µM | 7.4 µM | > 25 µM | 89% | 76% | > 25 µM | > 25 µM | > 25 µM | > 25 µM | Activity [21]: 84%
CCC(C)NC(=C\C(=O)/C=C/c1ccc(O)cc1)/C=C/c1ccc(O)cc1 (configuration not stated) | 0.18 µMequiv/µM | 99% | 25 µM (≈ 9.09 µg/mL) | 0.03% | 76% | 111% | 5.8 µM | 13 µM | 414% | 104% | 15.6 µM | 9.4 µM | 13.1 µM | > 25 µM | 102% | 102% | 15.1 µM | 22 µM | > 25 µM | > 25 µM | Activity [21]: 76%
